Results from ChEMBL document CHEMBL1135756, “Solid phase synthesis and evaluation of Tyr-Tic-Phe-Phe(p-NHCOCH(2)Br) ([Phe(p-bromoacetamide)(4)]TIPP), a potent affinity label for delta opioid receptors” (J Med Chem, 2002).
Non-standard residues stand in square brackets, D forms with d. Residues, ends and D or L forms follow the SMILES beside them. *: point of attachment. Phe(4-NH2) = Nc1ccc(C[C@H](N)C(=O)O)cc1; Tic = O=C(O)[C@@H]1Cc2ccccc2CN1; BrAc = O=C(CBr)*

Assays:
Mu-type opioid receptor = Mu-type opioid receptor (Rattus norvegicus, UniProt P33535); assay: Inhibitory activity against Opioid receptor mu 1 using [3H]DAMGO
Mu-type opioid receptor, sequence (P33535 whole entry): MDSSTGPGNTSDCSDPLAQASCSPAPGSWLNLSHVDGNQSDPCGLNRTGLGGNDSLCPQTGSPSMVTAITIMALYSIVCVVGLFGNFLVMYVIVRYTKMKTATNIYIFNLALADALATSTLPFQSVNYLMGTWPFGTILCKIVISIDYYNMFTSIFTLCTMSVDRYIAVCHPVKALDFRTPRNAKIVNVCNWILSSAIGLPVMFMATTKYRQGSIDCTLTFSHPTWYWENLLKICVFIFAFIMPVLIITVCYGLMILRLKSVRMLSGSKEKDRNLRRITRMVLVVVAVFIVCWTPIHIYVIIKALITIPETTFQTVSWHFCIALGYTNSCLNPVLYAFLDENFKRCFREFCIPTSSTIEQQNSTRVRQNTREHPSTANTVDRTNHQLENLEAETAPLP

[1] = target: T1, Delta-type opioid receptor (Mus musculus, UniProt P32300); assay: Inhibitory activity against Opioid receptor delta 1 using [3H]DPDPE
T1 sequence (P32300 whole entry): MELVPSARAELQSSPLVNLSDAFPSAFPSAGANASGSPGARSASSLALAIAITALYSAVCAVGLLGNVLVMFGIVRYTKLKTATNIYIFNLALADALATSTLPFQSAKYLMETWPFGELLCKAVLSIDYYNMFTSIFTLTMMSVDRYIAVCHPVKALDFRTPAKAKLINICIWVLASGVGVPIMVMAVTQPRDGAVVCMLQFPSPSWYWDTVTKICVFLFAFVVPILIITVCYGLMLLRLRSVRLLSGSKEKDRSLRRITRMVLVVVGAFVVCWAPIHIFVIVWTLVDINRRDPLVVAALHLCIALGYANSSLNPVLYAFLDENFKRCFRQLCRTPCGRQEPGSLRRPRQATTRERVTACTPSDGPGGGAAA
Summary of the method: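 Competition binding on membranes of CHO cells stably transfected with cloned δ opioid receptors, using [³H]DPDPE as radioligand under standard (equilibrium) conditions. IC50 is the mean ± SEM of 3–7 independent determinations.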

[2] = target: Kappa-type opioid receptor (Cavia porcellus, UniProt P41144); assay: Inhibitory activity against Opioid receptor kappa 1 using [3H]diprenorphine
Kappa-type opioid receptor, sequence (P41144 whole entry): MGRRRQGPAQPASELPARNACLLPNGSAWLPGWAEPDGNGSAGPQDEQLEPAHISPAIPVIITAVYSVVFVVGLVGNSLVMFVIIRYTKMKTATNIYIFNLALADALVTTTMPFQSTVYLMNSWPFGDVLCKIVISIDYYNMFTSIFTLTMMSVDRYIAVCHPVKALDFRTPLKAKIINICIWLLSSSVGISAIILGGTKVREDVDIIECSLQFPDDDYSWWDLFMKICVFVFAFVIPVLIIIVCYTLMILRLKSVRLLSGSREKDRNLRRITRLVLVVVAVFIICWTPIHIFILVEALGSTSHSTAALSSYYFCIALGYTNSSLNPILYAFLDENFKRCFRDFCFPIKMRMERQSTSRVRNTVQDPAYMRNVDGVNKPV

[3] = target: T1, Delta-type opioid receptor; assay: Binding affinity towards Opioid receptor delta 1
Summary of the method: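 Competition binding against [³H]DPDPE on membranes of CHO cells stably transfected with cloned δ opioid receptors, under standard (equilibrium) conditions. The IC₅₀ is displacement of radioligand, averaged over 3–7 independent determinations ± SEM.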

[4] = target: Delta-type opioid receptor (Mus musculus) (UniProt P32300); assay: Inhibition of cyclic adenosine 3',5'-monophosphate (cAMP) formation by recombinant Opioid receptor delta 1 in adenylyl cyclase assay; format: functional; settings: concentration not given here
Delta-type opioid receptor (Mus musculus), sequence (P32300 whole entry): as the sequence (P32300 whole entry) above

| Structure (SMILES) | IC50 (Mu-type opioid receptor) | IC50 [1] | IC50 [2] | Ki [3] | inhibition [4] |
| --- | --- | --- | --- | --- | --- |
| Nc1ccc(C[C@H](NC(=O)[C@H](Cc2ccccc2)NC(=O)[C@@H]2Cc3ccccc3CN2C(=O)[C@@H](N)Cc2ccc(O)cc2)C(=O)O)cc1 (H-Y[Tic]F[Phe(4-NH2)]-OH) | > 10000 nM | 19.9 nM | > 10000 nM | – | – |
| N[C@@H](Cc1ccc(O)cc1)C(=O)N1Cc2ccccc2C[C@H]1C(=O)N[C@@H](Cc1ccc(NC(=O)CBr)cc1)C(=O)N[C@@H](Cc1ccccc1)C(=O)O (H-Y[Tic][Phe(4-NH2)](BrAc)F-OH) | > 10000 nM | 65 nM | – | – | – |
| N[C@@H](Cc1ccc(O)cc1)C(=O)N1Cc2ccccc2C[C@H]1C(=O)N[C@@H](Cc1ccccc1)C(=O)N[C@@H](Cc1ccccc1)C(=O)O (H-Y[Tic]FF-OH) | 10000 nM | 14.1 nM | – | 1.22 nM | – |
| N[C@@H](Cc1ccc(O)cc1)C(=O)N1Cc2ccccc2C[C@H]1C(=O)N[C@@H](Cc1ccccc1)C(=O)N[C@@H](Cc1ccc(NC(=O)CBr)cc1)C(=O)O (H-Y[Tic]F[Phe(4-NH2)](BrAc)-OH) | > 5390 nM | 5.4 nM | > 10000 nM | – | 65% |
| Nc1ccc(C[C@H](NC(=O)[C@@H]2Cc3ccccc3CN2C(=O)[C@@H](N)Cc2ccc(O)cc2)C(=O)N[C@@H](Cc2ccccc2)C(=O)O)cc1 (H-Y[Tic][Phe(4-NH2)]F-OH) | > 10000 nM | 36.2 nM | – | – | – |
